ABCB1 inh: inhibitors of human ABCB1 transporter, ABCG2 counter-screen. P08183. CCRF-Adr cells, JC-1 efflux, flow cytometry. inhibition, % at 6.6 µM. 190,000 compounds, 0.067% hits. AID 1326; in the data active = inhibition above about 40%;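 note: 0% = vehicle and 100% = reference inhibitor; higher value means more JC-1 retained so stronger ABCB1 efflux block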
WT yeast gro inh: growth inhibition of WT yeast, mitochondrial fusion screen. mitochondrial fusion phenotypic screen, WT strain. inhibition, % at 10 µM. 190,000 compounds, 2.1% hits. AID 1362; in the data active = inhibition above about 58%; tested in S. cerevisiae
ABCG2 block: human ABCG2 inhibition, ABCB1 as counter-screen; Q9UNQ0; IgMXP3 cells, JC-1 efflux, flow cytometry; inhibition, % at 6.6 µM; 190,000 compounds, 0.1% hits; AID 1325;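 active = inhibition above 80%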;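 note: 0% = DMSO and 100% = nicardipine control wells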
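Test system: ABCG2 IgMXP3 and barcoded ABCB1 CCRF-Adr cell mix; Schedule: cells with compound and JC-1, 10 min at 25 °C, rotating, no wash; Technique: flow cytometry of retained JC-1 fluorescence; Measure: % inhibition of efflux relative to nicardipine and DMSO; Controls: nicardipine high and DMSO low controls.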
MEKK2wt PB1 HTS: raises or lowers MEK5 binding to wildtype human MEKK2 PB1 domain. Q9Y2U5. bead flow cytometry, Alexa488-MEK5 binding to MEKK2 WT; actives lie on both sides. binding response (% of control), % at 10 µM. 290,000 compounds, 1.1% hits. AID 1531; in the data active = binding response below about 67% or above about 130%
MEKK3 PB1 HTS: raises or lowers MEK5 binding to the human MEKK3 PB1 domain. bead-based flow cytometry, Alexa488-MEK5 binding to MEKK3; actives lie on both sides; 0 = blocked by unlabeled MEK5, 100 = vehicle. binding response (% of control), % at 10 µM. 290,000 compounds, 1.4% hits;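 active = binding response more than 3 SD above or below the average of its plate-row segment, actives on both sides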;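 note: Alexa488 bead fluorescence after subtracting the streptavidin-only scavenger bead signal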
Target sequence (Q99759 whole entry, looked up, the tested form may be a part): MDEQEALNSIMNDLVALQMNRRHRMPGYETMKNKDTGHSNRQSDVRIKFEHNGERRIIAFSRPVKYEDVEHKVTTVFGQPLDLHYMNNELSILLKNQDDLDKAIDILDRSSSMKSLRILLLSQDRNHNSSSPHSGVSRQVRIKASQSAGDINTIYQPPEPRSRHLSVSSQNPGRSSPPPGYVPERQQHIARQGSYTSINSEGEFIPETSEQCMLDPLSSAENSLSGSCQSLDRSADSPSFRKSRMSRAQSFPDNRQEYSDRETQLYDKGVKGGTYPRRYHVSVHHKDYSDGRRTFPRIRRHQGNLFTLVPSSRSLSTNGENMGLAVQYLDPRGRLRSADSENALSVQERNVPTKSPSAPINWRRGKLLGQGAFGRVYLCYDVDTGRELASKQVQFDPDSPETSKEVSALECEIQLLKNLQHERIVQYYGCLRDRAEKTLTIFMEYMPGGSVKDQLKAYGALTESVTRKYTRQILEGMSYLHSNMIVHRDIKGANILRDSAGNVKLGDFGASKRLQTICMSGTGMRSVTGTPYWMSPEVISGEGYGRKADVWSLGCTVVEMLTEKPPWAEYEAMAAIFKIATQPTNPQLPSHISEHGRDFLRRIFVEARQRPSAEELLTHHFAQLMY
MEKK2 mut-MEK5: signal of MEK5 binding to mutant human MEKK2 PB1 domain; percent response, % at 10 µM; bead flow cytometry, Alexa488-MEK5 binding to MEKK2 mutant; 290,000 compounds, 0.35% hits; AID 1530; in the data active = percent response above about 24%, passing the limit was not always enough
* = called active by the depositor; . = no result shown; + = active, no number. Sampled rows, rich in hits. Any-hit rate of the full collection: about 3.5%.

SMILES | ABCB1 inh | WT yeast gro inh | ABCG2 block | MEKK2wt PB1 HTS | MEKK3 PB1 HTS | MEKK2 mut-MEK5
Cc1cc(-c2nn(-c3ccccc3F)cc2CN2CCN(c3ccccn3)CC2)c(C)s1 | 2 | 66* | 4 | 117 | 102 | 7
COc1cc(/C=N/N(C)c2ccccc2)cc(Cl)c1O | 0 | 59* | -1 | 101 | 96 | -3
Cc1cccc(-n2ncc3c(N4CC(C)CC(C)C4)ncnc32)c1 (configuration not stated) | 1 | 78* | 6 | 111 | 109 | 9
Fc1ccccc1C1c2cccn2CCN1C(=S)Nc1cccc(Br)c1 (configuration not stated) | 0 | 59* | 0 | 98 | 95 | -4
NC(=O)c1ccsc1NC(=O)CSc1nnc(Nc2ccccc2)s1 | -1 | 5 | -3 | 102 | 107 | 7
O=C(Nc1ccc([N+](=O)[O-])cn1)c1cc(-c2cccc(Cl)c2)nc2ccccc12 | 1 | 10 | 8 | 96 | 97 | 5
CCn1c2ccccc2c2nnc(SCC(N)=O)nc21 | 0 | 36 | 0 | 107 | 107 | 0
O=C(CN1CC[n+]2c(-c3cccs3)csc21)c1ccc(-c2ccccc2)cc1 | -1 | 69* | 2 | 118 | 87 | 3
CCOC(=O)c1cnn(CCOC(=O)C2CC2)c1NC(=O)C1CC1 | 1 | -32 | 4 | 102 | 103 | 9
CCCN1CCN(CCCNC(=S)Nc2ccc3nc(N4CCN(CC)CC4)cc(C)c3c2)CC1 | 0 | 15 | 0 | 129 | 109 | 15
CCN(CC1COc2ccccc2O1)C(=S)NC1CC2CCC1C2 (configuration not stated) | 0 | 67* | 3 | 98 | 102 | -1
CCN(C(=O)c1ccc2c(Cl)c3c(nc2c1)CCC3)c1ccc(C)c(C)c1 | 6 | 94* | 24 | 100 | 114 | 9
CCCCC(=O)NC(=S)Nc1ccccc1N1CCCCC1 | 1 | 65* | 12 | 108 | 115 | 4
COc1ccc(CNC(C)CCc2ccccc2)cc1 (configuration not stated) | . | . | . | 113 | 107 | 9
C=CCNc1nc(Nc2ccc([N+](=O)[O-])cc2)nc(OC)n1 | 2 | 0 | 14 | 99 | 101 | 0
Cc1cc(C)nc(/N=c2/ssnc2Cl)c1 | 0 | 63* | 9 | 105 | 105 | 3
COCc1cc(C)nc(OCC(=O)N/N=C/c2ccc(O)cc2O)c1C#N | 0 | -6 | 0 | 89 | 93 | -3
CCc1ccc2ncc(S(=O)(=O)c3ccc(C)c(C)c3)c(N3CCCC3)c2c1 | 6 | 72* | 7 | 105 | 125 | 1
CCCCOC(=O)Nc1ccc(S(=O)(=O)Nc2onc(C)c2C)cc1 | . | . | . | 97 | 97 | 5
Cc1ccccc1NC1=C(Cl)C(=O)N(C2CCCCC2)C1=O | 0 | 69* | 11 | 103 | 107 | 3
COc1ccc(C(=O)N2c3ccccc3C=CC2C#N)cc1 (configuration not stated) | 0 | -20 | 6 | 120 | 106 | 32
COc1ccc(CCNCc2ccc(OCc3ccccc3)cc2)cc1 | . | . | . | 136* | 104 | 13
CCc1cccc(CC)c1NC(=S)NCCc1ccc(O)c(O)c1 | 0 | -6 | 0 | 102 | 101 | 0
COc1cccc(NC(=O)CSc2nc3c(sc4ccccc43)c(=O)n2CCCN2CCCC2)c1 | . | . | . | 179* | 110 | 21
CC(C)(C)c1cc(C(c2cccnc2)N2CCN(CCO)CC2)cc(C(C)(C)C)c1O (configuration not stated) | 1 | 72* | 10 | 98 | 101 | 3
SMILES | ABCB1 inh | WT yeast gro inh | ABCG2 block | MEKK2wt PB1 HTS | MEKK3 PB1 HTS | MEKK2 mut-MEK5
COC(=O)C(Nc1ccccc1Cl)(c1cc(C)c(O)c(C)c1)C(F)(F)F (configuration not stated) | 0 | 90* | 2 | 101 | 101 | 7
Cc1ccc(-n2nnnc2C(Cl)c2nnnn2-c2ccc(C)cc2)cc1 | 0 | 74* | -1 | 106 | 117 | 1
O=C(Nc1ccccc1N1CCOCC1)c1cc(F)cc(F)c1 | 0 | 74* | 0 | 92 | 97 | -7
COc1ccc(CNC(=O)COC(=O)c2ccc(F)c(S(=O)(=O)N3CCCCC3)c2)cc1OC | . | . | . | 100 | 95 | -4
CCOc1cccc(C(=O)NC(=S)Nc2ccccc2)c1 | 0 | 21 | 4 | 95 | 97 | 0
COc1ccc(C(C)C)cc1S(=O)(=O)N1CCN(c2ccccc2)CC1 | 1 | 66* | 2 | 97 | 102 | 0
Cc1ccc(S(=O)(=O)N2CCC(C(=O)NCCc3ccc(S(N)(=O)=O)cc3)CC2)cc1 | 0 | 3 | 0 | 100 | 98 | 1
Clc1ccc(C(c2nnnn2C2CCCCC2)N(Cc2cccnc2)Cc2ccco2)cc1 (configuration not stated) | 2 | 70* | 1 | 106 | 109 | 3
CNc1ccccc1C(C)(C)c1cc(-c2cc(C)cc(C)c2)no1 | 1 | 57 | 10 | 94 | 93 | -1
COc1ccc(Cn2nc(-c3ccccc3)c(N3CCCCC3)cc2=O)cc1 | 1 | 71* | 2 | 89 | 96 | -8
Cc1cccc(NC(=O)CC2C(=O)NCCN2C(=O)Nc2ccc(Cl)cc2)c1 (configuration not stated) | . | . | . | 102 | 100 | -4
CCC(C)Sc1nc2c(c(=O)n1C)SC(C)C2 (configuration not stated) | 1 | 61* | 1 | 112 | 106 | 11
COc1ccc(C2=NN(C(=O)CSc3ncccn3)C(c3cccc(OC)c3OC)C2)cc1 (configuration not stated) | 2 | -11 | 8 | -7.0* | 87 | -27
Cc1nc(N2CCCCC2)c2c(C)c(C(=O)Nc3cccc(C(F)(F)F)c3)sc2n1 | 1 | 70* | 11 | 116 | 106 | -4
CNS(=O)(=O)c1cccc(C(=O)NCC(C)(C)N2CCCCC2)c1 | . | . | . | 102 | 100 | 2
COc1ccc(NC(=O)NCCN2CCc3ccccc3C2)cc1 | 1 | 1 | 1 | 101 | 87 | -14
COc1ccc(CN2CCNC(=O)C2CC(=O)NCCCC2CCCC2)c(C)c1C (configuration not stated) | . | . | . | 117 | 102 | 10
O=C(Cc1ccccc1)NNc1c2ccccc2nc2ccccc12 | 0 | 59* | 10 | 97 | 98 | -1
COc1cc(N)ccc1NC(=O)c1cc2ccccc2o1 | . | . | . | 102 | 103 | -2
O=[N+]([O-])c1cc([N+](=O)[O-])c(Oc2cc(F)ccc2F)cc1NN1CCCCC1 | . | . | . | 90 | 99 | -7
Fc1ccccc1C1c2cccn2CCN1C(=S)Nc1ccc(Br)cc1 (configuration not stated) | -1 | 62* | -8 | 101 | 99 | 2

Source: PubChem
